Experimental data from ChEMBL document CHEMBL1121989, “Amino acid amide derivatives of 2-[3-(aminomethyl)-4H-1,2,4-triazol-4-yl]benzophenones, a novel class of annelated peptidoaminobenzophenones” (1982).

Key:
Assay type in all cases: functional
Mus musculus [1] = species on record: Mus musculus; experiment: Antianxiety activity was determined by measuring the antagonism of foot shock induced fighting (taming) in mice
Procedure, shortened: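 Male albino DS mice (20-24 g), oral dosing as arabic gum suspension. Paired mice under glass enclosure given foot shocks (5 Hz, 2 ms, DC 50 V); pairs with 15–20 fighting episodes in 3 min selected, five pairs per dose. Responses counted before and 60 min after dosing; ED50 = dose giving 50% inhibition, by regression analysis.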

Mus musculus [2] = species on record: Mus musculus; experiment: Muscle relaxation was determined by using rotatory drum (rotarod) in mice, activity is expressed as ED50 values
Procedure, shortened: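 Male albino DS mice (20-24 g), groups of five, oral dosing in aqueous arabic gum. At 60 min placed on a 3 cm wooden rod turning at 5 rpm; animals falling off within 2 min counted. ED50 estimated by up and down method.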

Mus musculus [3] = species on record: Mus musculus; experiment: Anticonvulsant activity was determined as the degree of protection against convulsions induced by pentylenetetrazole in mice
Procedure, shortened: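 Male albino DS mice (20-24 g), ten per group, dosed orally as arabic gum suspension. Challenged 60 min later with pentylenetetrazole 125 mg/kg sc; protection from convulsion and death scored over 2 h observation. ED50 (dose protecting 50%) estimated by probit method; 95% confidence limits given.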

Mus musculus [4] = species on record: Mus musculus; experiment: Sedative activity was determined by measuring the inhibition of spontaneous motor activity
Mus musculus [5] = species on record: Mus musculus; experiment: Sedative activity was determined by measuring the loss of the righting reflux induced by chlorprothixene in mice
Procedure, shortened: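 Male albino DS mice (20-24 g), ten per group, given oral test drug (arabic gum suspension) combined with chlorprothixene 2 mg/kg ip; samples estimated 60 min after dosing.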

Mus musculus [6] = species on record: Mus musculus; experiment: Sedative activity was determined by measuring the loss of the righting reflux induced by thiopental sodium in mice
Procedure, shortened: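 Male albino DS mice (20-24 g), ten per group, pretreated orally (arabic gum suspension), then given thiopental sodium 35 mg/kg iv. ED50 = dose producing 50% increase in duration of anesthesia, by regression analysis.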

SMILES | ED50 (Mus musculus [1]) [mg/kg] | ED50 (Mus musculus [2]) [mg/kg] | ED50 (Mus musculus [3]) [mg/kg] | ED50 (Mus musculus [4]) [mg/kg] | ED50 (Mus musculus [5]) [mg/kg] | ED50 (Mus musculus [6]) [mg/kg]
Cc1nnc(CNC(=O)CN)n1-c1ccc(Cl)cc1C(=O)c1ccccc1 | 3.02 | 3.94 | 0.38 | 4.25 | 0.94 | 0.72
Cc1nnc(CNC(=O)CN)n1-c1ccc(Cl)cc1C(=O)c1ccccc1F | 0.28 | 1.84 | 0.09 | 1.52 | 0.16 | 0.25
NCC(=O)NCc1nncn1-c1ccc(Cl)cc1C(=O)c1ccccc1 | 5.71 | 11.8 | 1.37 | 31.7 | 1.66 | 1.97
Cc1nnc(CNC(=O)CN)n1-c1ccc(Cl)cc1C(=O)c1ccccc1Cl | 0.58 | 2.09 | 0.26 | 0.31 | 0.62 | 0.27
Cc1nnc(CNC(=O)C(N)Cc2ccccc2)n1-c1ccc(Cl)cc1C(=O)c1ccccc1Cl (stereo not drawn) | 0.55 | 1.83 | 0.31 | 0.38 | 0.23 | 1.52
NCC(=O)NCc1nnc(C2CC2)n1-c1ccc(Cl)cc1C(=O)c1ccccc1Cl | 2.34 | 18.7 | 0.88 | 1.5 | 0.49 | 4.94
CN(C(=O)CNC(=O)CN)c1ccc(Cl)cc1C(=O)c1ccccc1 | 10.9 | 29.3 | 2.16 | 15.2 | – | 5.2
Cc1nnc2n1-c1ccc(Cl)cc1C(c1ccccc1)=NC2 [ALPRAZOLAM] | 1.09 | 2.22 | 0.22 | 0.94 | 0.25 | 0.36
Clc1ccc2c(c1)C(c1ccccc1)=NCc1nncn1-2 [ESTAZOLAM] | 2.62 | 5.44 | 0.52 | 3.09 | 6.22 | 2.32
CN(C(=O)CNC(=O)CN)c1ccc(Cl)cc1C(=O)c1ccccc1Cl [LORZAFONE ANHYDROUS] | 3.2 | – | 0.56 | 1.4 | 2.59 | 0.8
Cc1nnc2n1-c1ccc(Cl)cc1C(c1ccccc1Cl)=NC2 [TRIAZOLAM] | 0.4 | 0.83 | 0.039 | 0.054 | – | 0.18
